Measurements: ChEMBL document CHEMBL4270645, “Structure-activity relationship study of hypoxia-activated prodrugs for proteoglycan-targeted chemotherapy in chondrosarcoma” (Eur J Med Chem, 2018)
The source made the active and inactive calls. No cut-off for these calls is given here.

What was measured:
[1] = molecular target: Aggrecan core protein (Bos taurus) (UniProt P13608); experiment: Binding affinity to bovine articular cartilage aggrecan at 500 uM by SPR analysis
Outline: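 Aggrecan immobilised on sensor chip, free sites blocked with 1 M ethanolamine pH 8.5. Primary screen as binding level at 500 µM analyte in HBS-P+ running buffer, 30 µL/min, 600 s association, 200 s dissociation. Response corrected against a flow cell without aggrecan; regeneration with 2 M NaCl, 150 s.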

H-EMC-SS [2] = experiment: Antiproliferative activity against human HEMC-SS cells treated for 24 hrs under normoxic condition followed by compound wash-out and incubated under normoxic condition for 48 hrs by alamar blue assay; format: cell-based
Outline: (§1)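 HEMC-SS chondrosarcoma cells (DMEM/F12, 10% FCS, gentamicin) seeded 20.10^3/well, adhered overnight; drug dilution series added, final DMSO 0.5%. Exposed 24 h under normoxia (21% O2, 5% CO2, 37°C) or hypoxia (N2, O2<0.3%, 37°C), then washed with PBS and grown 48 h in normoxia. AlamarBlue viability; IC50 = 50% growth inhibition; at least triplicate, mean ± SD.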

H-EMC-SS [3] = experiment: Selectivity index, ratio of IC50 for human HEMC-SS cells under normoxic condition to IC50 for human HEMC-SS cells under hypoxic condition; format: functional
Aggrecan core protein = Aggrecan core protein (Bos taurus, UniProt P13608); experiment: Binding affinity to bovine articular cartilage aggrecan by SPR analysis
H-EMC-SS [4] = experiment: Antiproliferative activity against human HEMC-SS cells treated for 24 hrs under hypoxic condition followed by compound wash-out and incubated under normoxic condition for 48 hrs by alamar blue assay; format: functional, cell-based; outline: as §1
[5] = Stability in rabbit plasma at 37 degC after 24 hrs by 31P NMR analysis; format: ADME, cell-free, Oryctolagus cuniculus
Outline: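 Heparinised rabbit blood centrifuged (4°C, 1300 g, 10 min) to give plasma. About 10 mg prodrug in 90 µL CH3CN plus 330 µL plasma, followed by 31P NMR at 37°C over 24 h; peak areas, average of two runs.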

[6] = Prodrug activation in pH 7.4 PBS buffer assessed as 15 to 25 ug/ml Escherichia coli nitroreductase-mediated bis(2-chloroethyl)phosphoramidate anion formation by measuring half life at 37 degC in presence of NADPH by RP-HPLC analysis; conditions: isolated protein
Outline: (§2)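 Recombinant E. coli nitroreductase (final 25 or 15 µg/mL) with prodrug 17 µM and NADPH 0.9 mM final, in 10 mM sodium phosphate pH 7.4, 37°C. Aliquots over 2 h run on C18 RP-HPLC; remaining prodrug from peak area at 322 nm. Enzyme-free NADPH controls run in parallel.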

[7] = Prodrug activation in 3 equiv sodium dithionite/CH3CN,/cacodylate buffer at pH 7.4 assessed as bis(2-chloroethyl)phosphoramidate anion formation by measuring half life at 37 degC by 31P NMR analysis; format: physicochemical
Outline: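 Incubation with 3 equiv sodium dithionite in CH3CN/0.1 M cacodylate buffer pH 7.4, probe at 37°C. 31P NMR spectra over 24 h against coaxial Ph3PO reference (26 ppm). Parent loss and phosphoramidate anion formation quantified from peak areas; average of two runs.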

[8] = Chemical stability in pH 7.4 sodium phosphate buffer assessed as drug metabolism at 17 uM at 37 degC after 24 hrs by RP-HPLC analysis; format: physicochemical; conditions: read-out: Drug metabolism
Outline: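 Prodrug at 17 µM in 10 mM sodium phosphate pH 7.4 with 0.13% DMSO, 37°C. Aliquots over 24 h run directly on C18 RP-HPLC (H2O/ACN gradient with 15 mM TFA). Remaining prodrug calculated from peak area at 322 nm.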

[9] = Chemical stability in 3 equiv sodium dithionite/CH3CN,/cacodylate buffer at pH 7.4 at 37 degC after 24 hrs by 31P NMR analysis; format: physicochemical; conditions: pH 7.4, 24 h
[10] = Prodrug activation in pH 7.4 PBS buffer assessed as 15 ug/ml Escherichia coli nitroreductase-mediated corresponding phosphoramidate anion formation by measuring half life at 37 degC in presence of NADPH by RP-HPLC analysis; conditions: isolated protein; outline: as §2
[11] = Prodrug activation in pH 7.4 PBS buffer assessed as 25 ug/ml Escherichia coli nitroreductase-mediated corresponding phosphoramidate anion formation by measuring half life at 37 degC in presence of NADPH by RP-HPLC analysis; conditions: isolated protein; outline: as §2

Chain of Aggrecan core protein (Bos taurus) (P13608 whole entry): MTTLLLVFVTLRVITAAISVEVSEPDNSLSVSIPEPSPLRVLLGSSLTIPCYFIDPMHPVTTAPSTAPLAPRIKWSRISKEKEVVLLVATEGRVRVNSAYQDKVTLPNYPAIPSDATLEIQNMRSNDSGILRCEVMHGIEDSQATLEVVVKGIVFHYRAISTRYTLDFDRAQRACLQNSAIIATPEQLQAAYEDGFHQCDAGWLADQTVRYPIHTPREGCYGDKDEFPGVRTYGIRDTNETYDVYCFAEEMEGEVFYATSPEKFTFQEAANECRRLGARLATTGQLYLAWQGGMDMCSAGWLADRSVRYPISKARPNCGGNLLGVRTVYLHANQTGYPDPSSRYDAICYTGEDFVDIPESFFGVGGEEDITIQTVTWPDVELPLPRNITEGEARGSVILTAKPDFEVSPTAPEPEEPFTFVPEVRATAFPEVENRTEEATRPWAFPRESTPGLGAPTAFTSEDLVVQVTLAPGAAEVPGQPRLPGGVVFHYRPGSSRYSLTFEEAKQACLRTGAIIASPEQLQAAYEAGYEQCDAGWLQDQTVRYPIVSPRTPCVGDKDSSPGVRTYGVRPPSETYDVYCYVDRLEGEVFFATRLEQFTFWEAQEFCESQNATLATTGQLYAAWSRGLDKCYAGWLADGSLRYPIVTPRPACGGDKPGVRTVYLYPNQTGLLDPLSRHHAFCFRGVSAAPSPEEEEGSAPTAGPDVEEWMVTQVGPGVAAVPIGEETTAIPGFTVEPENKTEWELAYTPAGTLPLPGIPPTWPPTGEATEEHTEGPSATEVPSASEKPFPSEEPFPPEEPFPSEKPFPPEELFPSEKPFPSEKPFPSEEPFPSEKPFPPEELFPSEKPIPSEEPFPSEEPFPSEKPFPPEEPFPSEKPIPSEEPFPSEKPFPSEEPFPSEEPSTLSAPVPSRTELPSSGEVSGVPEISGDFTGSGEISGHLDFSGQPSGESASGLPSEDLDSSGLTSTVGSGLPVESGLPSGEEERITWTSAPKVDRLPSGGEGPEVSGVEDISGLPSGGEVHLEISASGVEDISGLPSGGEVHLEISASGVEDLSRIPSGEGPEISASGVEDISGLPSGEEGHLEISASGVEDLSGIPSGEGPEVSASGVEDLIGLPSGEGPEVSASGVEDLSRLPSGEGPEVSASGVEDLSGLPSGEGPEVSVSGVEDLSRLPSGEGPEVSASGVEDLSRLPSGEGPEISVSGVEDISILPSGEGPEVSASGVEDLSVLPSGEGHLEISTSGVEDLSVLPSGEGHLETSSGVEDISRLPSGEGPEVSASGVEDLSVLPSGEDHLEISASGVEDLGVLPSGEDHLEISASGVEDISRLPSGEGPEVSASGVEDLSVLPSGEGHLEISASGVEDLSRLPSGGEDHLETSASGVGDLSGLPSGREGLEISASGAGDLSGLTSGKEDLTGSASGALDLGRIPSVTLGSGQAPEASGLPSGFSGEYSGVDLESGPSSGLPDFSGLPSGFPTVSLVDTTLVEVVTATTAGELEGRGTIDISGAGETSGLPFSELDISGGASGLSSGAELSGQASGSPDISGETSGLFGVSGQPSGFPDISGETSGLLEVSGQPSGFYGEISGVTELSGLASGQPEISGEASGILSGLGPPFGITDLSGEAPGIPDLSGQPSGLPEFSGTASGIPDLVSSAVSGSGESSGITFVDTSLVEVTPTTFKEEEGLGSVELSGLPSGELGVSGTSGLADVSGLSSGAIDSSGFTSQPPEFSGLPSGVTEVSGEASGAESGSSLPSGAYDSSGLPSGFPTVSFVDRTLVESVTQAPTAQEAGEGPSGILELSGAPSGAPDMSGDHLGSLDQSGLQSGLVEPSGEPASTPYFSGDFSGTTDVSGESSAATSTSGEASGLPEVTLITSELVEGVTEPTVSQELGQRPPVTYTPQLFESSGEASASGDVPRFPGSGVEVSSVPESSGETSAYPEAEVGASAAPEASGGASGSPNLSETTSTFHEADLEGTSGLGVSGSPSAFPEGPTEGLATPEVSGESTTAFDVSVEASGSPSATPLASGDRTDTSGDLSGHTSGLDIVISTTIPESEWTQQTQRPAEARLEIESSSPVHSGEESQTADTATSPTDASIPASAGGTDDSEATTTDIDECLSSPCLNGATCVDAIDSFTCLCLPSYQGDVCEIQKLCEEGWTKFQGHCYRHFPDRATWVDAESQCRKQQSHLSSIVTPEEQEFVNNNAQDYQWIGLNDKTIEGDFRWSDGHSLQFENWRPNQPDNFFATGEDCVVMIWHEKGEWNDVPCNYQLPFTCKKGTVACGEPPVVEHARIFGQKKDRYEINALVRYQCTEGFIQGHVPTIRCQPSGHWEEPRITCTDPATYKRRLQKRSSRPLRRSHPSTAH
Chain of Aggrecan core protein (P13608 whole entry): as above

SMILES | Activity [1] | IC50 (H-EMC-SS [2]) | Ratio IC50 (H-EMC-SS [3]) | Kd (Aggrecan core protein) | IC50 (H-EMC-SS [4]) | Stability [5] | t1/2 [6] | t1/2 [7] | degraded at 24 h, 17 µM [8] | Stability [9] | t1/2 [10] | t1/2 [11]
CC[N+](C)(C)CCCCNP(=O)(OCc1cnc([N+](=O)[O-])n1C)N(CCCl)CCCl.[I-] (stereo not drawn) | Active | 10.2 µM | 7 | 2.02 mM | 1500 nM | – | – | – | – | – | – | –
Cn1c(COP(=O)(NCCCCC[N+](C)(C)Cc2ccccc2)N(CCCl)CCCl)cnc1[N+](=O)[O-].[I-] (stereo not drawn) | Active | 28.9 µM | 10 | 2.55 mM | 2800 nM | – | – | – | – | – | – | –
CC[N+](CC)(CC)CCCNP(=O)(OCc1cnc([N+](=O)[O-])n1C)N(CCCl)CCCl.[I-] (stereo not drawn) | Active | 9.7 µM | 7 | 3.49 mM | 1400 nM | – | – | – | – | – | – | –
CC[N+](C)(CCCCNP(=O)(OCc1cnc([N+](=O)[O-])n1C)N(CCCl)CCCl)Cc1ccccc1.[I-] (stereo not drawn) | Active | 40.7 µM | 24 | 2.1 mM | 1700 nM | Stable | < 1 min | < 2 min | < 5% | Stable | – | –
CC[N+](C)(CCCCCNP(=O)(OCc1cnc([N+](=O)[O-])n1C)N(CCCl)CCCl)Cc1ccccc1.[I-] (stereo not drawn) | Active | 12.9 µM | 16 | 3.47 mM | 800 nM | – | – | – | – | – | – | –
Cn1c(COP(=O)(NCC[N+](C)(C)Cc2ccccc2)N(CCCl)CCCl)cnc1[N+](=O)[O-].[I-] (stereo not drawn) | Active | 6.4 µM | 6 | 2.9 mM | 1100 nM | – | – | – | – | – | – | –
Cn1c(COP(=O)(NCCCC[N+](C)(C)Cc2ccccc2)N(CCCl)CCCl)cnc1[N+](=O)[O-].[I-] (stereo not drawn) | Active | 18 µM | 10 | 5.27 mM | 1800 nM | – | – | – | – | – | – | –
Cn1c(COP(=O)(NCCCCC[N+](C)(C)C)N(CCCl)CCCl)cnc1[N+](=O)[O-].[I-] (stereo not drawn) | Active | 25.8 µM | 11 | 4.22 mM | 2400 nM | – | – | – | – | – | – | –
CC[N+](C)(CC)CCCCNP(=O)(OCc1cnc([N+](=O)[O-])n1C)N(CCCl)CCCl.[I-] (stereo not drawn) | Active | 13.4 µM | 6 | 4.97 mM | 2400 nM | – | – | – | – | – | – | –
Cn1c(COP(=O)(NCCC[N+](C)(C)Cc2ccccc2)N(CCCl)CCCl)cnc1[N+](=O)[O-].[I-] (stereo not drawn) | Active | 5.4 µM | 14 | 2.99 mM | 400 nM | – | – | – | – | – | – | –
Cn1c(COP(=O)(NCCC[N+](C)(C)C)N(CCCl)CCCl)cnc1[N+](=O)[O-].[I-] (stereo not drawn) | Active | 29.3 µM | 7 | 1.29 mM | 4300 nM | – | – | – | – | – | 15 min | 5 min
Cn1c(COP(=O)(NCCBr)NCCBr)cnc1[N+](=O)[O-] [EVOFOSFAMIDE] | – | 2.9 µM | 23 | – | 130 nM | – | – | – | – | – | – | –
CC[N+](C)(C)CCCCCNP(=O)(OCc1cnc([N+](=O)[O-])n1C)N(CCCl)CCCl.[I-] (stereo not drawn) | Active | 15.8 µM | 11 | 3.56 mM | 1500 nM | – | – | – | – | – | – | –
CC[N+](C)(CCCNP(=O)(OCc1cnc([N+](=O)[O-])n1C)N(CCCl)CCCl)Cc1ccccc1.[I-] (stereo not drawn) | – | 20.8 µM | 10 | – | 2100 nM | – | – | – | – | – | – | –
